Measured values collected from several papers.
Compare with care: the assays were run in different laboratories.
CYP3A7: Cytochrome P450 3A7 (CYP3A7, Homo sapiens, UniProt P24462)

`C=C(C)[C@]1(O)C[C@@H](C)[C@@]2(O)[C@@H]([C@H]3O[C@@]4([C@H](O)[C@]3(O)COC(=O)c3ccccc3)[C@@H](OC(=O)/C=C/C=C/C=C/CCC)[C@@H](C)C[C@@H]24)[C@H]1O` gave an IC50 of greater than 0.034 µM (MT4; cell growth or viability, ATP luminescence; 96 h).
For `N=c1c2c(-c3ccccc3)c(-c3ccccc3)n(Cc3ccccc3)c2ncn1[C@H]1CC[C@H](O)CC1`, the compound remaining was 44% (metabolic stability; Sprague-Dawley rat, hepatocytes; 1 µM, 4 h).
With `CC[C@H](C)[C@H]1C(=O)N2CCC[C@H]2C(=O)O[C@H](C(C)(C)C)C[C@@H](C)C[C@H](O)[C@H](C)C2=N[C@@H](CCC(=O)N[C@@H](Cc3ccc(OC)cc3)C(=O)N(C)[C@@H](C)C(=O)N1C)CS2` the compound remaining was 100% (metabolic stability; female CD-1 mouse, liver microsomes; 1 µM, 0 h, pH 7.4).
`C=C(C)[C@]12C[C@@H](COC(=O)c3ccccc3)[C@@]34OC5(O[C@@H]1[C@@H]3[C@@H]1O[C@]1(CO)[C@@H](O)[C@@]1(O)[C@H]4[C@H]([C@H](C)[C@@H]1OC(=O)c1ccccc1)[C@H](C)CCCCCC[C@H]5O)O2` has a CC50 of greater than 7 µM (MT4; cell growth or viability, ATP luminescence).
`C=C(C)[C@@]12O[C@@]3(/C=C/C=C/C=C/CCC)O[C@@H]1[C@@H]1[C@@H]4O[C@]4(CO)[C@@H](O)[C@]4(O)C(=O)C(C)=C[C@H]4[C@@]1(O3)[C@H](C)[C@H]2OC(=O)/C=C/c1ccccc1` has an IC50 of greater than 0.034 µM (MT4; cell growth or viability, ATP luminescence; 96 h).
`O=S(=O)(O)C(F)(F)C(F)(F)C(F)(F)C(F)(F)C(F)(F)C(F)(F)C(F)(F)C(F)(F)F` has an IC50 of 16.8 µM (CYP3A7; enzyme activity, inhibitor, mass spectrometry).
The compound remaining of `Cc1ncc2n1-c1ccc(Cl)cc1C(c1ccccc1F)=NC2` is reported as less than 7% (metabolic stability; male rat, liver microsomes; 1 µM, 30 min).
The IC50 of `C=C(C)[C@@]12O[C@@]3(/C=C/C=C/C=C/CCC)O[C@@H]1[C@@H]1[C@@H]4O[C@]4(CO)[C@@H](O)[C@]4(O)C(=O)C(C)=C[C@H]4[C@@]1(O3)[C@H](C)[C@H]2OC(=O)c1ccccc1` is reported as greater than 0.034 µM (MT4; cell growth or viability, ATP luminescence; 96 h).
The compound remaining of `O=C(c1ccc(F)cc1F)N1CCC(NCCSC(c2ccc(F)cc2)c2ccc(F)cc2)CC1` is reported as roughly 30% (metabolic stability; mouse, liver microsomes; 10 µM, 1 h, pH 7.4).
`CCCCCCCCCC(=O)O[C@@]12[C@H](OC(=O)c3ccccc3)[C@@H](C)[C@]3(O)[C@@H]4C=C(C)C(=O)[C@@]4(O)[C@H](O)C(CO)=C[C@H]3[C@@H]1C2(C)C` has a CC50 of greater than 7 µM (MT4; cell growth or viability, ATP luminescence).
The IC50 of `C=C(C)[C@@]12O[C@@]3(/C=C/C=C/C=C/CCC)O[C@@H]1[C@@H]1[C@@H]4O[C@]4(CO)[C@@H](O)[C@]4(O)C(=O)C(C)=C[C@H]4[C@@]1(O3)[C@H](C)[C@H]2OC(=O)/C=C/c1ccc(O)cc1` is reported as greater than 0.034 µM (MT4; cell growth or viability, ATP luminescence; 96 h).
For `Cc1ncc2n1-c1ccc(Cl)cc1C(c1ccccc1F)=NC2`, the compound remaining was 0.3% (metabolic stability; Sprague-Dawley rat, hepatocytes; 1 µM, 4 h).
`COC(=O)N[C@H](C(=O)NN(CC[C@@]1(Cc2ccccc2)C(=O)N([C@H]2c3ccccc3C[C@H]2O)C[C@@H]1O)Cc1ccc(Br)cc1)C(C)(C)C` gave a CC50 of greater than 50 µM (MT4; cell growth or viability, XTT; 5 days).
`O=S(=O)(O)C(F)(F)C(F)(F)C(F)(F)C(F)(F)C(F)(F)C(F)(F)F` gave an inhibition of 48.8% (CYP3A7; enzyme activity, inhibitor; 100 µM, pH 7.4).
